Screening data (PubChem)
This is one part of a sample in which hits are shown more often than they occur.
Lmaj promast = reduces viability of Leishmania major promastigotes | hit rate 9% among 200,000 | inhibition, % at 10 µM | resazurin fluorescence viability; in the data active = inhibition above about 50%;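 also: promastigotes grown with compound for 44 hours at 28 °C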
T cruzi inh = blocks replication of Trypanosoma cruzi; T. cruzi beta-gal in NIH3T3, luminescence, 90 h; inhibition, % (no concentration beside the values); hit rate 1.4% among 300,000; AID 1885;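 active = mean inhibition across valid replicates above about 55%, limit read from the data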;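 also: signal also drops with host cell toxicity which is not excluded here; 0% = plate median of DMSO wells and 100% = zero luminescence signal; higher percent means less beta-gal luminescence so fewer parasites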
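Material: NIH/3T3 host cells with β-galactosidase reporter T. cruzi; Input: 5,000 host fibroblasts per well; Medium: DMEM, 2% fetal bovine serum; Compound: 50 nL DMSO compound solution per well; Schedule: 3 h host attachment, then at least 90 h co-culture; Detection: luminescent β-galactosidase signal after 60 min lysis.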
Hep lipid drop = modulators of hepatic lipid droplet formation; AML12 mouse hepatocytes, oleate lipid droplets, BODIPY imaging; inhibition, % at 6.5 µM; hit rate 0.4% among 240,000; AID 1656;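 active = lipid droplet intensity inhibited by at least 50%, with more than 500 cells counted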
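Material – AML12 mouse liver cells · Also added – oleate loading, 100 µM · Compound dosing – 6.5 µM single-point dosing · Times – overnight treatment with compound plus oleate · Measured by – fluorescence imaging, 20x objective, two fields per well · Read-out – percent inhibition of filter-corrected integrated lipid droplet intensity per well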
MPTP inh = blocks calcium-induced mitochondrial swelling | AID 602449 | hit rate 1.4% among 360,000 | isolated mouse mitochondria, Ca2+ swelling absorbance, 30 min | inhibition, % at 10 µM;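 active = inhibition of 50% or more, scaled per plate between neutral and stimulator controls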;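 also: 0% = DMSO wells given calcium and 100% = 1 mM EGTA wells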
Redox H2O2 prof = compounds producing H2O2 with reducing agent – biochemical, NIH compound library profiling, artefact control for MLSCN library redox annotation, primary screen; hit rate 0.03% among 200,000; AID 878; DTT-dependent redox cycling H2O2, phenol red/HRP absorbance; 100% = 100 µM peroxide control, 0% = buffer; activation, % at 10 µM;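 active = activation of at least 50% relative to the plate's high and low controls in the primary single-dose screen; inactive = activation below 50%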;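 also: compound incubated with DTT at 0.8 mM final as the reducing agent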
L major 1uM = inhibitors of Leishmania major promastigote growth, repeat at 1 uM. shares compounds with Lmaj promast. L. major promastigote growth, resazurin fluorescence, 48 h. inhibition, % at 1 µM. hit rate 13% among 1,100. AID 1258;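 active = inhibition above about 50% in both repeat tests, limit read from the data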
The depositor's hits bear a star; / = no result given.

SMILES	Lmaj promast	T cruzi inh	Hep lipid drop	MPTP inh	Redox H2O2 prof	L major 1uM
CNc1ccccc1C(C)(C)c1cc(-c2cccc(Br)c2)no1	99*	51	-1	11	-1	88*
OC12CCCCC1C(c1ccc3c(c1)OCO3)N(Cc1ccccc1F)CC2 (stereo unspecified)	60*	40	/	-1	1	3
Cc1cc(Cl)c(OCCCn2cncn2)c(Br)c1	2	-5	-5	0	0	/
CCc1ccc(N2CC(O)(c3cccs3)[N+]3=C2SCCC3)cc1 (stereo unspecified)	72*	/	1	20	0	4
CCOCCCn1c(=N)c(C(N)=S)cc2c(=O)n3cccc(C)c3nc21	43	22	5	4	11	/
FC(F)(F)c1nc(-c2ccncc2)ncc1-c1nnnn1-c1ccccc1	61*	0	/	3	-4	11
Cc1ccc(S(=O)(=O)NCc2ccccc2)cc1C(=O)NCC(=O)Nc1c(C)cccc1C	/	/	/	4	/	/
Cc1c(C(=O)Nc2ccncc2)sc2nc(-c3ccc(F)cc3)cn12	99*	29	-26	1	0	19
COC(=O)C(=C/C(C)=C/c1cccs1)C(=O)OC	62*	2	-5	0	0	21
COc1ccc(NC(=O)/C(Cl)=C(/Cl)S(=O)Cc2ccccc2Cl)cn1 (stereo unspecified)	101*	/	-4	/	0	100*
COC(=O)c1ccc(CSc2nnnn2Cc2ccccc2)cc1	97*	2	-2	-2	2	-15
CCOc1ccc(Oc2ccc(C(F)(F)F)cc2N)cc1	51*	4	6	6	0	-10
O=C(Nc1ccc(Cl)cc1)c1cc2c(cc1O)[nH]c1ccccc12	/	-14	0	35	/	/
COc1ccc(C)cc1S(=O)(=O)Nc1ccc(F)c(Cl)c1	24	5	-1	0	2	/
COc1ccc(C(=O)/C=C/c2ccccc2)c(OC)c1	66*	-11	-1	1	0	10
CN(C)CC/C=C1\c2cc(F)ccc2CSc2ccccc21	72*	9	5	21	0	-5
CC(C)(C)NC(=O)Nc1ccc(F)c(Cl)c1	6	-14	-2	36	1	/
O=C(CN(Cc1ccc(Br)cc1)S(=O)(=O)c1ccccc1)NCc1cccnc1	/	3	-4	2	/	/
Cn1ncc2c(NNC(=O)C3CCCCC3)ncnc21	-11	-2	11	-1	0	/
CN(Cc1nc(-c2ccccc2)no1)C1CCOCC1	/	-8	1	2	/	/
CC(=O)/C(=N/Nc1cccc(C)c1)N1CCOCC1	64*	-9	-11	0	0	-8
Cc1ccc(S(=O)(=O)Nc2cccc(C(=O)N3CCCC3)c2)cc1F	/	-7	/	1	/	/
CCCCCCCSc1nsc(N)n1	69*	32	-11	1	0	-12
Cc1cccc(NC(=O)CNC(=O)[C@H]2O[C@@H](n3ccc(=O)[nH]c3=O)[C@H](O)[C@@H]2O)c1C	/	/	/	-1	/	/
O=C(NNC(=O)c1cc(-c2ccncc2)nc2ccccc12)Nc1ccc(F)cc1	/	-15	0	-1	/	/
SMILES	Lmaj promast	T cruzi inh	Hep lipid drop	MPTP inh	Redox H2O2 prof	L major 1uM
CCOc1cc(-c2noc(-c3cccnc3)n2)ccc1OC	4	-5	-6	0	-1	/
CSCCC(C(=O)Nc1c(C)cccc1C)n1c(-c2cc(C)cs2)nc2ccccc21 (stereo unspecified)	/	/	/	0	/	/
CCNC(=S)NNC(=O)CCn1cc(C)cn1	1	-15	0	-2	-1	/
O=C(Nc1cccc(C(=O)O)c1)/C(=C\c1cccc([N+](=O)[O-])c1)NC(=O)c1ccc(Br)cc1	/	/	/	-1	/	/
Cc1cc2nc(C3CCCCC3)c(CC(C)(C)C)n2c(C)c1Br	/	/	/	3	/	/
COc1cc(/C=N/Nc2cc(C)nc(N)n2)ccc1O	/	-7	-1	-1	/	/
Cc1ccc(OCC(O)CN2CCN(CC(O)COc3ccc(C)cc3)CC2)cc1 (stereo unspecified)	57*	-4	/	-4	1	-6
Cc1ccc(-c2cc3cccc[n+]3cc2-c2ccc(C)cc2)cc1	100*	60*	-29	5	-1	91*
O=S(=O)(c1ccc(-c2csc(-c3cccnc3)n2)cc1)N1CCCCC1	78*	66*	0	5	1	39
Cn1nc(C(F)(F)F)c2cc(NC(=O)OCc3ccc(C(C)(C)C)cc3)sc21	97*	36	8	11	0	-14
CN(C1CCCCC1)S(=O)(=O)c1ccc(S(=O)(=O)N(CC(=O)Nc2ccccc2)C2CC2)cc1	/	40	-1	32	/	/
CC(C)c1cc(NC(=O)c2ccccc2)cc(C(C)C)c1O	5	18	28	2	-2	/
Cc1ccc(C(=O)OCC(=O)Nc2cc(S(=O)(=O)N3CCOCC3)ccc2C)cc1	0	-2	6	-2	-1	/
CN1CC(c2ccccn2)C2(SC(=S)N(Cc3ccccc3)C2=O)C12C(=O)Nc1ccccc12 (stereo unspecified)	100*	15	/	-2	0	14
COc1cc(NC(=O)CN2C(=O)CSc3ccc(S(=O)(=O)N4CCCC4)cc32)cc(OC)c1	/	-11	-11	0	/	/
Cc1ccc(NC(=O)N2CCCN(Cc3ccc(F)cc3)C2)cc1C	94*	28	/	31	0	53*
O=[N+]([O-])c1cc(-c2nnc(C34CC5CC(CC(C5)C3)C4)o2)cc([N+](=O)[O-])c1	100*	57*	/	2	-3	96*
O=C(COc1ccc([N+](=O)[O-])cc1)N/N=C/c1cc([N+](=O)[O-])ccc1N1CCOCC1	-3	8	13	0	0	/
COc1cc(-c2c(C#N)c(N)nc(SCc3ccncc3)c2C#N)cc(OC)c1OC	98*	53	/	-1	0	61*
O=[N+]([O-])c1cc([N+](=O)[O-])c2n[nH]c(-c3ccccc3)c2c1	98*	71*	-1	1	0	53*
COc1ccc(NC(=O)COC(=O)c2cc(C)oc2C)cc1OC	/	/	/	0	/	/
COc1ccc(/C=N/NC(=O)C2C(=O)NCC2c2ccccc2)c(OC)c1 (stereo unspecified)	-1	-4	0	1	0	/
Cc1ccc(C)c(-n2c3nc(=O)n(C)c(=O)c-3cc3ccccc32)c1	/	42	0	2	/	/
Cc1noc2ncnc(Sc3ccc(Br)cc3)c12	67*	62*	0	1	0	32
O=C(NCC1CCCO1)c1cccc(S(=O)(=O)Nc2ccc(F)cc2)c1 (stereo unspecified)	/	/	/	-1	/	/
O=C(CN1CCN(c2ccc(F)cc2)CC1)Nc1nccs1	/	-3	-3	0	/	/
COc1ccc(OC)c(S(=O)(=O)N2C(C)CCCC2C)c1 (stereo unspecified)	-2	4	/	-1	0	/
COc1cc2c3nnc(-c4ccc(F)cc4)c-3cn(Cc3ccc(F)cc3)c2cc1OC	97*	1	/	3	-1	-17
